pIC50: −log10 of the molar value. Values belong to the compound of their own block, whether it stands above or below them. Active and inactive are the calls of the source. The rule behind the calls is not given here.
Key:
[1] = Inhibition of rat intestinal cellobiase using cellobiose as substrate
Method in brief: (§1)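 Rat small-intestine brush border membrane preparation, assayed at pH 5.8 with the matching disaccharide as substrate (maltose at 25 mM). Incubation for 10–30 min at 37 °C, stopped by heating at 100 °C for 3 min and centrifuged. Released D-glucose in the supernatant was measured by glucose reagent absorbance at 505 nm.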

[2] = target: T1, Uncharacterized protein (Sus scrofa) (UniProt I3LIR5); test: Inhibition of porcine kidney trehalase at 1000 uM
T1 sequence (whole entry): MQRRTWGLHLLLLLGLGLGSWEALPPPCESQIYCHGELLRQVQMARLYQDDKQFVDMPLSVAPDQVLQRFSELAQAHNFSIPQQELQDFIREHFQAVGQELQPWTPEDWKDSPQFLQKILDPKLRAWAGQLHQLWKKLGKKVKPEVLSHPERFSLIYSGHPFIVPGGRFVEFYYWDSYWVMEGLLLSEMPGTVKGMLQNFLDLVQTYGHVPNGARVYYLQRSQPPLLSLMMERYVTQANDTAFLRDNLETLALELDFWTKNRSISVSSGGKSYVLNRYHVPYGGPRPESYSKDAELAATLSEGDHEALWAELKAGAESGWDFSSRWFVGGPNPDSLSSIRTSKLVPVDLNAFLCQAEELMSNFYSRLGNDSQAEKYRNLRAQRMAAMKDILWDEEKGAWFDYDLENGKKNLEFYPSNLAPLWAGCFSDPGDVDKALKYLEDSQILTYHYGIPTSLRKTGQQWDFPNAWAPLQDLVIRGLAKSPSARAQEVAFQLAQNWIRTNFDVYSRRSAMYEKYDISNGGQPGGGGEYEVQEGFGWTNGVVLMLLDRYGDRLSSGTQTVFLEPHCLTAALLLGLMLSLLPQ

[3] = target: T2, Glucosylceramidase (Bos taurus) (UniProt Q2KHZ8); test: Inhibition of bovine liver beta-glucosidase at 1000 uM
T2 sequence (whole entry): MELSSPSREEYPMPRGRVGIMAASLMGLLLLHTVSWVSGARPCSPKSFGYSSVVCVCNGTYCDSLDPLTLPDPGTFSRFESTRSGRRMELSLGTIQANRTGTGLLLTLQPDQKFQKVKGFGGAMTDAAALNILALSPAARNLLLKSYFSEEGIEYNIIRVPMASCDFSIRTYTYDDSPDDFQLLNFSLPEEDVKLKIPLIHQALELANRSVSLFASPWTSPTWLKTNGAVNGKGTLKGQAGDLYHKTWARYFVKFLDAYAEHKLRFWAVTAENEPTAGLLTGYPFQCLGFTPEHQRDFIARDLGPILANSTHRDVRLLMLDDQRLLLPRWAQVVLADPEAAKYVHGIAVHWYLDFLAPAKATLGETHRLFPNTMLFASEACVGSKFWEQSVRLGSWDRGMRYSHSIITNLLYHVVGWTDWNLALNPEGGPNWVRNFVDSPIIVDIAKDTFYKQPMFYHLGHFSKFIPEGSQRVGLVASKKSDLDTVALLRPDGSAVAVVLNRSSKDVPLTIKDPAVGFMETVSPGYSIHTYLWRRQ

[4] = target: T3, Lysosomal acid glucosylceramidase (Homo sapiens) (UniProt P04062); test: Inhibition of human beta-glucocerebrosidase at 1000 uM
T3 sequence (whole entry): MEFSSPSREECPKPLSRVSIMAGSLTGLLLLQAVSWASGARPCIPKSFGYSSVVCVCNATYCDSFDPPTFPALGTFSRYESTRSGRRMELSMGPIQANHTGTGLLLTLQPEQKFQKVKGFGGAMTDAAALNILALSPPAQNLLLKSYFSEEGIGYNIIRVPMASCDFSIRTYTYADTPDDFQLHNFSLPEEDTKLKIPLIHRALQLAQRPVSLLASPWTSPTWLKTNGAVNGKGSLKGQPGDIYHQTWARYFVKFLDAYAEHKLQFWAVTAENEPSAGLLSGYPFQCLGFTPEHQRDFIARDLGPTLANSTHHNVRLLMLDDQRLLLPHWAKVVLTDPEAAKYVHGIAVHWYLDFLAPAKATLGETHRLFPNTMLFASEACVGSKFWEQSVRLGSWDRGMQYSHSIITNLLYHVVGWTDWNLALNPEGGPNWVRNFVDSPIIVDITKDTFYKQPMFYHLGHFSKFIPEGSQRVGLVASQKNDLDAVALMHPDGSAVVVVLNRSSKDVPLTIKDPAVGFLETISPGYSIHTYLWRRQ

[5] = target: Lysosomal alpha-glucosidase (Homo sapiens) (UniProt P10253); test: Inhibition of alpha-glucosidase in human HepG2 cells assessed as increase in expression of immature high mannose type N-linked oligosachcharides at 500 uM after 48 hrs by MALDI-TOF MS analysis relative to untreated control; assay type: cell-based
Method in brief: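 HepG2 cells were grown in low-glucose DMEM with 10% FCS at 37 °C, 5% CO2, and treated 48 h with 500 μM compound. Homogenates in 0.5% Triton X-100 were DTT-reduced, alkylated with iodoacetamide, trypsinized and PNGase F-released (37 °C, 16 h). Glycans were captured on hydrazide beads, methyl-esterified, released as aoWR derivatives, and profiled by MALDI-TOF MS; proportions were compared with untreated cells.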

[6] = target: T4, Beta-galactosidase (Bos taurus) (UniProt Q58D55); test: Inhibition of bovine liver beta-galactosidase at 1000 uM
T4 sequence (whole entry): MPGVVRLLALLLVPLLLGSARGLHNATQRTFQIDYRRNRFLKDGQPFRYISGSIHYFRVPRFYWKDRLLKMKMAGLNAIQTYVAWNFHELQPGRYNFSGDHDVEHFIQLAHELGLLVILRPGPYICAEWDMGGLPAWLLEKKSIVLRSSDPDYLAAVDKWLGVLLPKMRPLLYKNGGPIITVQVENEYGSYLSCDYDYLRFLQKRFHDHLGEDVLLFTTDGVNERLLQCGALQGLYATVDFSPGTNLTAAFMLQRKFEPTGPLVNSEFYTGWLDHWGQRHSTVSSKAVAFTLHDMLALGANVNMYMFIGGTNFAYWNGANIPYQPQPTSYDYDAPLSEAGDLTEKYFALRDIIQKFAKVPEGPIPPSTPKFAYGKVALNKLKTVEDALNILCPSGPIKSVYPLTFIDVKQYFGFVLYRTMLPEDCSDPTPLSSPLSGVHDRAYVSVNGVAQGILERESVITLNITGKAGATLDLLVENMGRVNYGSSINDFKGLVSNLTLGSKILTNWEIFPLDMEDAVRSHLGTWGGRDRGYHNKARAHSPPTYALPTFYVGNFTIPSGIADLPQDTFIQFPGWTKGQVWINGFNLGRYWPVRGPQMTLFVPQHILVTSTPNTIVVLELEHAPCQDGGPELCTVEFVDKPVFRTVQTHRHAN

[7] = target: T5, Trehalase (Rattus norvegicus) (UniProt O70282); test: Inhibition of rat intestinal trehalase at 1000 uM
T5 sequence (whole entry): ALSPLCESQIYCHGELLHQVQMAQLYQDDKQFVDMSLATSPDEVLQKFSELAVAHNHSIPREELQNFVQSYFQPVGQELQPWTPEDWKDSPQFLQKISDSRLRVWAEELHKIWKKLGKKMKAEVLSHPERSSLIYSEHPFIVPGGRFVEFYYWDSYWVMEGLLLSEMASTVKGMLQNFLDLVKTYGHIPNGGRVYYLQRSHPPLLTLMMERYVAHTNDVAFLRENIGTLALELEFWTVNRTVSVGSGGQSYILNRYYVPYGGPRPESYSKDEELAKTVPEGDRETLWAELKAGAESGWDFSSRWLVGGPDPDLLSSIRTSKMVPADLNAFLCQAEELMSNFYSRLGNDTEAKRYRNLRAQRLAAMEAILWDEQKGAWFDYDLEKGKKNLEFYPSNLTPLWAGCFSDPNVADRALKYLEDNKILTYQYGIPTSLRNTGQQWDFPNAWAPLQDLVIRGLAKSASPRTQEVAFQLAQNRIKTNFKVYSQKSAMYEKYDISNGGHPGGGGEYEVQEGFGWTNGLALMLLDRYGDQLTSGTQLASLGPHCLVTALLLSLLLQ

Mus musculus [8] = test: Antihyperglycemic activity in overnight fasted ddY mouse assessed as decrease in blood glucose level at 0.1 mg/kg administered via stomach tube after 60 mins by sucrose loading test relative to control; assay type: functional; design: scale not given: the % may be the effect or the level left
Method in brief: (§2)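 Male ddY mice received maltose or sucrose (2.5 g/kg) with inhibitor in 0.9% NaCl by stomach tube; controls got saline only. Tail-vein blood glucose was read with a portable meter at 0, 15, 30, 60 and 120 min after loading.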

Mus musculus [9] = test: Antihyperglycemic activity in overnight fasted ddY mouse assessed as decrease in blood glucose level at 0.25 mg/kg administered via stomach tube measured at 15 to 30 mins by maltose loading test relative to control; assay type: functional; design: scale not given: the % may be the effect or the level left; method in brief: as §2
Mus musculus [10] = test: Antihyperglycemic activity in overnight fasted ddY mouse assessed as decrease in blood glucose level at 0.5 mg/kg administered via stomach tube after 60 mins by sucrose loading test relative to control; assay type: functional; design: scale not given: the % may be the effect or the level left; method in brief: as §2
Rattus norvegicus = organism: Rattus norvegicus; test: Inhibition of rat intestinal cellobiase using cellobiose as substrate at 1000 uM; method in brief: as §1
Mus musculus [11] = test: Antihyperglycemic activity in overnight fasted ddY mouse assessed as decrease in blood glucose level at 0.25 mg/kg administered via stomach tube measured at 60 to 120 mins by maltose loading test relative to control; assay type: functional, organism-based; design: dose 0.25 mg/kg; method in brief: as §2
[12] = target: T6, Sucrase-isomaltase, intestinal (Rattus norvegicus, UniProt P23739); test: Inhibition of rat intestinal sucrase using sucrose as substrate
T6 sequence (P23739 1-1013 limits assumed): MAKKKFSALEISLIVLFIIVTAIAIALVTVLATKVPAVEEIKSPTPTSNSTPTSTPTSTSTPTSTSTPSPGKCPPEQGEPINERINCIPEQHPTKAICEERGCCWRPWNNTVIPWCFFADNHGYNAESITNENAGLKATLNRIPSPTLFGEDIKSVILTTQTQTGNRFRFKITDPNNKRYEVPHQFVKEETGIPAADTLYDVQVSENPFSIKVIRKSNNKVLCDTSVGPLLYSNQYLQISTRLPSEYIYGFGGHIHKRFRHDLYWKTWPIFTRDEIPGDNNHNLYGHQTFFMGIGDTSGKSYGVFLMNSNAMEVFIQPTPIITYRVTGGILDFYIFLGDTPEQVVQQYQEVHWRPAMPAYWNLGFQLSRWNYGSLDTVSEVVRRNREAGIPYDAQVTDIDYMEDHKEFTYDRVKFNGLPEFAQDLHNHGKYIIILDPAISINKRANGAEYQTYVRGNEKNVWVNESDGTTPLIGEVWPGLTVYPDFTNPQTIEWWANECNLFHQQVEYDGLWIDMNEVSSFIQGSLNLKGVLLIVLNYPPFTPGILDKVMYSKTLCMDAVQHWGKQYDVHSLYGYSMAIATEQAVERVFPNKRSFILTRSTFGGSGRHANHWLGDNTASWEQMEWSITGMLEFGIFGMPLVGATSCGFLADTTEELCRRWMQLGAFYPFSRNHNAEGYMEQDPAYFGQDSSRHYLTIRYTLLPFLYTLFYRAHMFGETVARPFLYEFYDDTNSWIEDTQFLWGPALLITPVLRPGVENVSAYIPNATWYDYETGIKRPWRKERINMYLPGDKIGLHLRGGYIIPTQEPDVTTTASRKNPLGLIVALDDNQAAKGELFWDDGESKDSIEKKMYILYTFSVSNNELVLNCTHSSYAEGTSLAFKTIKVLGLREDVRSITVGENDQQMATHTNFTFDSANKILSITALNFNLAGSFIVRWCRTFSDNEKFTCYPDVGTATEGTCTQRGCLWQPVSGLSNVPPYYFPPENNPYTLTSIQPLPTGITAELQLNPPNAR
T6 sequence (P23739 1014-1841 limits assumed): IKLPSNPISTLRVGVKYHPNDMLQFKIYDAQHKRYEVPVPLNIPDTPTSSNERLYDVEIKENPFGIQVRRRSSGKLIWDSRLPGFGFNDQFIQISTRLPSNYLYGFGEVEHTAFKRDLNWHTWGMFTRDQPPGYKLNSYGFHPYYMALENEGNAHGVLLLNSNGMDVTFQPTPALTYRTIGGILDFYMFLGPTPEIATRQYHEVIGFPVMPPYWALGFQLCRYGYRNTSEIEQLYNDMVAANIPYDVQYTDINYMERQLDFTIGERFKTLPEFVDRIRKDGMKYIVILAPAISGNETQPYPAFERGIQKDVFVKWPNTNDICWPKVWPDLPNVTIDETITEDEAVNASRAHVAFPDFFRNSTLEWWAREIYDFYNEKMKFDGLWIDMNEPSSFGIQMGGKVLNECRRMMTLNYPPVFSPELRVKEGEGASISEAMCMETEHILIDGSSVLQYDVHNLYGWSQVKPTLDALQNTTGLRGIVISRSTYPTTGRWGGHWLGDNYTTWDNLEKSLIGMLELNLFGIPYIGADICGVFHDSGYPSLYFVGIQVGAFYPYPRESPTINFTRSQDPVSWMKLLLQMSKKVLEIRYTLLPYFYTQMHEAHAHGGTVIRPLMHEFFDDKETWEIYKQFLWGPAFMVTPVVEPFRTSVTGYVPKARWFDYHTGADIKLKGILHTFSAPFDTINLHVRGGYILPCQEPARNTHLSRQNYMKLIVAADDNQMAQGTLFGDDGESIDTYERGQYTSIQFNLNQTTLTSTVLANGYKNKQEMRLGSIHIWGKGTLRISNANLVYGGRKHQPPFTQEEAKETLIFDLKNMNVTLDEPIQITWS

[13] = target: T6, Sucrase-isomaltase, intestinal; test: Inhibition of rat intestinal isomaltase […] as substrate
Uncharacterized protein = target: T7, Uncharacterized protein (Sus scrofa, UniProt I3LIR5); test: Inhibition of porcine kidney trehalase
T7 sequence (I3LIR5 whole entry): T1 sequence (whole entry)

[14] = target: Lactase/phlorizin hydrolase (Rattus norvegicus, UniProt Q02401); test: Inhibition of rat intestinal lactase using lactose as substrate
Sequence of Lactase/phlorizin hydrolase (Q02401 868-1928 limits assumed): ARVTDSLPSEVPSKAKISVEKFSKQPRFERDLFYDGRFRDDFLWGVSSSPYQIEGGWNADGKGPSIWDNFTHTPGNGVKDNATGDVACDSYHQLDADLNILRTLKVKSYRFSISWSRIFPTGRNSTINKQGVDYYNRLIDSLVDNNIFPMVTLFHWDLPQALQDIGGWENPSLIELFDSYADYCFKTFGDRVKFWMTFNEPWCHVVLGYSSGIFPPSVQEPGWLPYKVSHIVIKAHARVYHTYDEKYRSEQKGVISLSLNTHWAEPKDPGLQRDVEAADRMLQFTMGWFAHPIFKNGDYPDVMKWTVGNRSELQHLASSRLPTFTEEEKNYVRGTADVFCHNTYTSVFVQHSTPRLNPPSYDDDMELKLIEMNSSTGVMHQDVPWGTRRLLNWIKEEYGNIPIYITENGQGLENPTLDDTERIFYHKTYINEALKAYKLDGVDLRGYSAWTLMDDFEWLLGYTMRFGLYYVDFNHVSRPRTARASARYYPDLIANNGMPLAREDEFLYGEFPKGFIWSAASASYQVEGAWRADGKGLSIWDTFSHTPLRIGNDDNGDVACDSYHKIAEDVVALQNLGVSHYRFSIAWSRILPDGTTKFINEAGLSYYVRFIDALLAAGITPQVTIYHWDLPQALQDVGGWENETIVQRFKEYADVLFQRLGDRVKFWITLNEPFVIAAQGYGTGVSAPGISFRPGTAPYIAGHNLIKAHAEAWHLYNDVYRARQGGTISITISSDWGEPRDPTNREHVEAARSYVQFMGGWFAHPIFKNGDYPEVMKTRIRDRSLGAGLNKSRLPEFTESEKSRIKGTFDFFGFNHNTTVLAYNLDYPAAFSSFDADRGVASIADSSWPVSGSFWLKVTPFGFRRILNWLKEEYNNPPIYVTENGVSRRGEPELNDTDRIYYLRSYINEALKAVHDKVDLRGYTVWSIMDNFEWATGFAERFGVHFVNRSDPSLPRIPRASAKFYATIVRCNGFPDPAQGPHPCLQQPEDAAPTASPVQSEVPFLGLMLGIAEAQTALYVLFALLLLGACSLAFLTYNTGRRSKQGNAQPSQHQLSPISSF

Trehalase = target: T8, Trehalase (Rattus norvegicus, UniProt O70282); test: Inhibition of rat intestinal trehalase
T8 sequence (O70282 whole entry): T5 sequence (whole entry)

SMILES: CCCCCCCC[C@H]1N[C@H](CO)[C@@H](O)[C@H](O)[C@H]1O
pIC50 [12]: 5.82
pIC50 [13]: 6.92

SMILES: CCC[C@@H](O)[C@@H]1N[C@@H](CO)[C@H](O)[C@H]1O
pIC50 [12]: 5.24
pIC50 [13]: 3.11

SMILES: OC[C@@H]1NC[C@H](O)[C@H]1O
pIC50 (Uncharacterized protein): 3.88
pIC50 [14]: 3.38
inhibition [3]: < 50%
inhibition [4]: < 50%
inhibition [6]: < 50%
inhibition (Rattus norvegicus): < 50%
pIC50 (Trehalase): 4.12

SMILES: OC[C@@H]1N[C@@H](CCCCc2ccccc2)[C@H](O)[C@H]1O
pIC50 [12]: 6.51
pIC50 [13]: 4.85

Now from value to compound, other results behind:

inhibition [2]: < 50%
inhibition [3]: < 50%
inhibition [4]: < 50%
inhibition [5]: inactive
inhibition [6]: < 50%
inhibition [7]: < 50%
inhibition (Rattus norvegicus): < 50%
SMILES: CCCC[C@@H]1N[C@@H](CO)[C@H](O)[C@H]1O
Activity (Mus musculus [8]): 49.1%
Activity (Mus musculus [9]): 43.9%
Activity (Mus musculus [10]): 69.2%
Activity (Mus musculus [11]): inactive

pIC50 [12]: 6.62
pIC50 [13]: 4.92
SMILES: CC(C)CCC[C@@H]1N[C@@H](CO)[C@H](O)[C@H]1O

pIC50 [12]: 5.62
pIC50 [13]: 6.51
SMILES: CCCCCC[C@H]1N[C@H](CO)[C@@H](O)[C@H](O)[C@H]1O

Reference: ChEMBL document CHEMBL2176873, “α-1-C-butyl-1,4-dideoxy-1,4-imino-l-arabinitol as a second-generation iminosugar-based oral α-glucosidase inhibitor for improving postprandial hyperglycemia” (J Med Chem, 2012)
